Calls of active or inactive are those of the source. No cut-off for these calls is given here.
The molecules below were run against T1, Phospholipase A2 (Apis mellifera, UniProt B7UUK1) (assay: (§1) Inhibition of bee venom PLA2). Settings: not given.
T1 sequence (B7UUK1 whole entry): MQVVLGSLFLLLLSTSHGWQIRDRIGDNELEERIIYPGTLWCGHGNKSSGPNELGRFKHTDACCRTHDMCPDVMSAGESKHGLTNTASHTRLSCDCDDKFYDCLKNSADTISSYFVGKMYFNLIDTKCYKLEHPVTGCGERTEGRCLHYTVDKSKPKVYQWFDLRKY
`CC1(C)CCC[C@]2(C)[C@H]3C[C@@H](O)[C@]4(C)[C@@H](C=O)C(C=O)=CC[C@H]4[C@]3(C)CC[C@@H]12` gave an IC50 of 200 nM.
Work on `CC1=C(CC/C(C)=C/CCC2=CC[C@H](C3=CC(=O)O[C@H]3O)O[C@H]2O)C(C)(C)CCC1` [MANOALIDE] yielded an IC50 of 40 nM.
`CC1=C(CC/C(C)=C/CC/C(C)=C/CCC2=CC(=O)OC2O)C(C)(C)CCC1` (stereo unspecified) [LUFFARIELLOLIDE] gave an IC50 of 230 nM.
In the case of `CC1=C(CC/C(C)=C/CC/C(C=O)=C\C=C\C2=CC(=O)O[C@H]2O)C(C)(C)CCC1`, the IC50 is reported as 280 nM.
Molecule `CC(=O)O[C@H]1C[C@@H]2[C@@]3(C)CCCC(C)(C)[C@@H]3CC[C@@]2(C)[C@@H]2CC=C(C=O)[C@H](C=O)[C@@]12C` [SCALARADIAL] has an IC50 of 70 nM.

What follows are molecules tested against T2, Phospholipase A2 (Apis mellifera) (UniProt B7UUK1) (assay: as §1). Settings: not given.
T2 sequence (whole entry): T1 sequence (B7UUK1 whole entry)
In the case of `C=C1CCC[C@H]2[C@](C)(CC3=C(O)C(=O)C=C(OC)C3=O)[C@@H](C)CC[C@]12C`, the Activity is reported as “inactive”.

What follows are molecules tested against T2, Phospholipase A2 (Apis mellifera) (assay: Inhibition of bee venom PLA2 assessed as inactivation of enzyme at 2 ug/ml). Settings: not given.
Design: scale not given: the % may be the effect or the level left
`CC1=C[C@H]2Cc3occc3C(C)(C)[C@H]2CC1` was tested, and the Activity was “inactive”.
With `CC(=O)O[C@@H]1O[C@H]2OC(=O)[C@H](C)C3=C([C@@]4(C)CCCC(C)(C)C4)C[C@@H](OC(C)=O)[C@@H]1[C@H]32` the Activity was 60%.
With `CCCC(=O)O[C@H]1[C@@H](O)[C@@]23C(CC[C@H]4C(=O)O[C@@H](O[C@H]2O)[C@H]43)[C@@]2(C)CCCC(C)(C)[C@@H]12` (stereo partly specified) the Activity was 44%.
With `CCCC(=O)O[C@H]1[C@@H](OC(C)=O)[C@@]23C(CC[C@H]4C(=O)O[C@@H](O[C@H]2O)[C@H]43)[C@@]2(C)CCCC(C)(C)[C@H]12` (stereo partly specified) the Activity was 50%.
With `CC1=CC2C[C@]34OC(=O)C[C@]3(O4)C(C)(C)C2CC1` (stereo partly specified) the Activity was “inactive”.
For `CCCC(=O)O[C@@H]1C[C@H]2C(C)(C)CCC[C@]2(C)C2CC[C@H]3C(=O)O[C@H]4O[C@@H](O)[C@]21[C@H]43` (stereo partly specified), the Activity was 65%.
Work on `C=C1CCCC(C)(C)[C@@H]2CC[C@@](C)([C@H]3[C@H]4CC(=O)O[C@H]4O[C@H]3O)[C@H]12` yielded an Activity of 48%.
For `CC1=C[C@H]2Cc3ccoc3C(C)(C)[C@H]2CC1`, the Activity was “inactive”.
Molecule `CC1=CC2C[C@]3(O)OC(=O)C=C3C(C)(C)C2CC1` (stereo partly specified) has an Activity of 60%.
For `C=C([C@@H]1[C@@H](OC(C)=O)O[C@@H]2OC(=O)C[C@@H]21)[C@H]1CC[C@H]2C(C)(C)CCC[C@]12C`, the Activity was 66%.
`CC1=CC(CC2=CC(=O)OC2O)C(C(C)C)CC1` (stereo unspecified) showed an Activity of 60%.

What follows are molecules tested against T2, Phospholipase A2 (Apis mellifera) (assay: Inhibition of bee venom PLA2 at 4 uM). Settings: not given.
Work on `CC1(C)CCC[C@]2(C)[C@H]3C[C@@H](O)[C@]4(C)[C@H](C=O)C(C=O)=CC[C@H]4[C@]3(C)CC[C@@H]12` yielded an inhibition of under 70%.

The molecules below were run against T3, Phospholipase A2, membrane associated (Homo sapiens) (UniProt P14555) (assay: Inhibition of human synovial fluid-PLA2). Settings: concentration not given here.
T3 sequence (whole entry): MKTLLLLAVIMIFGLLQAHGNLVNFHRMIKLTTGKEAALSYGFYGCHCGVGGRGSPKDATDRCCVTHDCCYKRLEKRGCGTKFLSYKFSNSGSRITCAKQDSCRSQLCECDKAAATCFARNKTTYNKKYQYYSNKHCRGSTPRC
Molecule `CC1=C(CC/C(C)=C/CC/C(C)=C/CCC2=CC(=O)OC2O)C(C)(C)CCC1` (stereo unspecified) [LUFFARIELLOLIDE] has an inhibition of 98%.

What follows are molecules tested against T2, Phospholipase A2 (Apis mellifera) (assay: Inhibition of bee venom PLA2 assessed as inactivation of enzyme at 1.6 ug/ml). Settings: not given.
Design: scale not given: the % may be the effect or the level left
Outline: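 ³H-dipalmitoyl phosphatidylcholine (1.36 mM, Triton X-100 mixed micelles) in 10 mM HEPES, 1 mM CaCl2, pH 7.4. Bee venom PLA2 (100 units/ml) preincubated 1 h at 41° with compound from 10 mg/ml stock, then added to substrate for 15 sec at 41°. Acid-quenched, released palmitic acid extracted and scintillation counted, corrected for background and extraction efficiency. % inactivation vs vehicle, triplicate mean.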
For `Oc1cc(Cc2c(O)cc(O)c(Br)c2O)c(Br)c(Br)c1O`, the Activity was 96%.
`Oc1cc(Cc2c(O)c(Br)c(O)c(Cc3cc(O)c(O)c(Br)c3Br)c2O)c(Br)c(Br)c1O` gave an Activity of 96%.
